Source: ChEMBL document CHEMBL1122809, “Improved synthesis and antitumor activity of 2-bromo-2'-deoxyadenosine” (1984)

How the values were obtained:
M5076 [1] = experiment: Antitumor activity was evaluated by measuring mean life span in tumor (M5076) inoculated mice at 22.5 mg/kg (qd3hx8),days 1-34; type: functional, Mus musculus
In short: (§1)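 Female mice of about 18 g received subcutaneous M5076 implants matching those used for serial passage. Drug was freshly prepared and injected at 0.01 mL/g every 3 h (×8) on every 3rd day from day 1 to day 34, with the dose stated per injection. Controls received 0.154 M NaCl. Groups held 18 mice (11 in one group). Mean life span was reported as mean ± SD, and tumor volume was also assessed.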

L1210 [2] = experiment: Antitumor activity expressed percentage increase in life span was determined against inoculated L1210 leukemia cells (1*10e6) in mice by 180 mg/kg dosage of compound (qd (x 3), for days 1, 4, 7); type: functional; conditions: Mus musculus
In short: (§2)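 L1210 cells were given intraperitoneally to female mice (~18 g). Freshly prepared drug was injected at 0.01 mL/g, dose per injection, and saline-injected controls were run. The end point was duration of survival. ILS was calculated as percent increase in mean life span over controls. Mice surviving 60 days or more counted as long-term survivors, scored as 60 days.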

L1210 [3] = experiment: Antitumor activity expressed percentage increase in life span was determined against inoculated L1210 leukemia cells (1*10e5) in mice by 17.3 mg/kg dosage of compound (qd (x 3), for days 1,5,9); type: functional; conditions: Mus musculus; in short: as §2
L1210 [4] = experiment: Antitumor activity expressed percentage increase in life span was determined against inoculated L1210 leukemia cells (1*10e6) in mice by 22.5 mg/kg dosage of compound (qd (x 3), for days 1, 4, 7); type: functional; conditions: Mus musculus; in short: as §2
L1210 [5] = experiment: Antitumor activity expressed as life span was determined against inoculated L1210 leukemia cells (1*10e5) in mice by 45 mg/kg dosage of compound (qd (x 3), for days 1,5,9); type: functional, Mus musculus
In short: (§3)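 Female mice (~18 g, housed six per cage) received L1210 cells intraperitoneally on day 0. Drug was made fresh and injected at 0.01 mL/g; the stated dose is per injection. Controls received the same volume of 0.154 M NaCl. Survival was followed, with deaths assigned to tumour by necropsy or to drug toxicity by set criteria. Life span is given as mean ± SD.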

L1210 [6] = experiment: Antitumor activity expressed percentage increase in life span was determined against inoculated L1210 leukemia cells (1*10e6) in mice by 70 mg/kg dosage of compound (qd (x 3), for days 1, 4, 7); type: functional; conditions: Mus musculus
In short: (§4)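 Female mice of about 18 g (BDF1, DBA/2 or C57Bl/6 stocks used) were inoculated intraperitoneally with 1 × 10^6 L1210 cells. Freshly prepared drug was given once daily from about 24 h after inoculation at 0.01 mL/g, with the dose stated per injection. Controls received 0.154 M NaCl, and groups held 6 mice. %ILS was taken from mean survival, with mice alive at 60 days or more counted as 60 days.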

L1210 [7] = experiment: Antitumor activity expressed as life span was determined against inoculated L1210 leukemia cells (1*10e6) in mice by 22.5 mg/kg dosage of compound (qd (x 3), for days 1, 4, 7); type: functional, Mus musculus; in short: as §3
L1210 [8] = experiment: Antitumor activity expressed as life span was determined against inoculated L1210 leukemia cells (1*10e6) in mice by 45 mg/kg dosage of compound (qd (x 3), for days 1, 4, 7); type: functional, Mus musculus; in short: as §3
L1210 [9] = experiment: Antitumor activity expressed percentage increase in life span was determined against inoculated L1210 leukemia cells (1*10e6) in mice by 90 mg/kg dosage of compound (qd (x 3), for days 1, 4, 7); type: functional; conditions: Mus musculus; in short: as §4
L1210 [10] = experiment: Antitumor activity expressed percentage increase in life span was determined against inoculated L1210 leukemia cells (1*10e6) in mice by 11.3 mg/kg dosage of compound (qd (x 3), for days 1, 4, 7,10,13,16); type: functional; conditions: Mus musculus; in short: as §2
B16 melanoma (mouse) = experiment: Antitumor activity expressed percentage increase in life span was determined against inoculated B16 melanoma in mice by 22.5 mg/kg dosage of compound (qd3hx8), for days 1,4,7,10,13,16
L1210 [11] = experiment: Antitumor activity expressed as life span was determined against inoculated L1210 leukemia cells (1*10e6) in mice by 5.6 mg/kg dosage of compound (qd (x 3), for days 1, 4, 7); type: functional, Mus musculus; in short: as §3
L1210 [12] = experiment: Antitumor activity expressed as life span was determined against inoculated L1210 leukemia cells (1*10e6) in mice by 50 mg/kg dosage of compound (qd (x 3), for days 1- 7); type: functional, Mus musculus; in short: as §3
M5076 [13] = experiment: Antitumor activity was evaluated by measuring mean life span in tumor (M5076) inoculated mice at 11.3 mg/kg (qd3hx8),days 1-34; type: functional, Mus musculus; in short: as §1
L1210 [14] = experiment: Antitumor activity expressed as life span was determined against inoculated L1210 leukemia cells (1*10e6) in mice by 90 mg/kg dosage of compound (qd (x 3), for days 1- 7); type: functional, Mus musculus; in short: as §3
L1210 [15] = experiment: Antitumor activity expressed percentage increase in life span was determined against inoculated L1210 leukemia cells (1*10e6) in mice by 110 mg/kg dosage of compound (qd (x 3), for days 1, 4, 7); type: functional; conditions: Mus musculus; in short: as §2
L1210 [16] = experiment: Antitumor activity expressed percentage increase in life span was determined against inoculated L1210 leukemia cells (1*10e6) in mice by 30 mg/kg dosage of compound (qd (x 3), for days 1- 7); type: functional; conditions: Mus musculus; in short: as §2

Compound `Nc1nc(Br)nc2c1ncn2[C@H]1C[C@H](O)[C@@H](CO)O1` has a Life span (M5076 [1]) of 46.41 days, an ILS at 180 mg/kg (L1210 [2]) of 0% and an ILS at 17.3 mg/kg (L1210 [3]) of 81%. It also gave an ILS at 22.5 mg/kg (L1210 [4]) of 137%, a Life span (L1210 [5]) of 37.73 days and an ILS at 70 mg/kg (L1210 [6]) of 3%. It also gave a Life span (L1210 [7]) of 15 days, a Life span (L1210 [8]) of 13.5 days and an ILS at 90 mg/kg (L1210 [9]) of 11%. It also gave an ILS at 11.3 mg/kg (L1210 [10]) of 86%, an ILS at 22.5 mg/kg (B16 melanoma (mouse)) of 10% and a Life span (L1210 [11]) of 11.08 days. For the same compound, the Life span (L1210 [12]) was 9 days, the Life span (M5076 [13]) was 39.72 days and the Life span (L1210 [14]) was 4.83 days. For the same compound, the ILS at 110 mg/kg (L1210 [15]) was 29% and the ILS at 30 mg/kg (L1210 [16]) was 21%.
